Results published in ChEMBL document CHEMBL4002590, “Design and Synthesis of a Pan-Janus Kinase Inhibitor Clinical Candidate (PF-06263276) Suitable for Inhaled and Topical Delivery for the Treatment of Inflammatory Diseases of the Lungs and Skin” (J Med Chem, 2017).
Active and inactive are the calls of the source. The rule behind the calls is not given here.

Legend:
[1] = Drug metabolism in human liver microsomes assessed as UGT-mediated compound glucuronidation per mg protein in presence of microsomal activator Brij58 and cofactor UDPGA; assay type: ADME
How it was run: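 Human liver microsomes supplemented with the activator Brij58 and cofactor UDPGA, NADPH omitted, to measure phase II glucuronidation turnover.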

Janus Kinase (JAK) [2] = biological target: T1, Janus Kinase (JAK) (Homo sapiens, UniProt P52333+P23458+O60674+P29597); test: Inhibition of JAK in human PBMC assessed as reduction in human recombinant IL-2/mouse anti-human CD3 stimulated IFNgamma production preincubated for 1 hr followed by IL2/CD3 stimulation measured after 18 hrs by ELISA
T1 sequence (O60674 whole entry, looked up, one chain of several): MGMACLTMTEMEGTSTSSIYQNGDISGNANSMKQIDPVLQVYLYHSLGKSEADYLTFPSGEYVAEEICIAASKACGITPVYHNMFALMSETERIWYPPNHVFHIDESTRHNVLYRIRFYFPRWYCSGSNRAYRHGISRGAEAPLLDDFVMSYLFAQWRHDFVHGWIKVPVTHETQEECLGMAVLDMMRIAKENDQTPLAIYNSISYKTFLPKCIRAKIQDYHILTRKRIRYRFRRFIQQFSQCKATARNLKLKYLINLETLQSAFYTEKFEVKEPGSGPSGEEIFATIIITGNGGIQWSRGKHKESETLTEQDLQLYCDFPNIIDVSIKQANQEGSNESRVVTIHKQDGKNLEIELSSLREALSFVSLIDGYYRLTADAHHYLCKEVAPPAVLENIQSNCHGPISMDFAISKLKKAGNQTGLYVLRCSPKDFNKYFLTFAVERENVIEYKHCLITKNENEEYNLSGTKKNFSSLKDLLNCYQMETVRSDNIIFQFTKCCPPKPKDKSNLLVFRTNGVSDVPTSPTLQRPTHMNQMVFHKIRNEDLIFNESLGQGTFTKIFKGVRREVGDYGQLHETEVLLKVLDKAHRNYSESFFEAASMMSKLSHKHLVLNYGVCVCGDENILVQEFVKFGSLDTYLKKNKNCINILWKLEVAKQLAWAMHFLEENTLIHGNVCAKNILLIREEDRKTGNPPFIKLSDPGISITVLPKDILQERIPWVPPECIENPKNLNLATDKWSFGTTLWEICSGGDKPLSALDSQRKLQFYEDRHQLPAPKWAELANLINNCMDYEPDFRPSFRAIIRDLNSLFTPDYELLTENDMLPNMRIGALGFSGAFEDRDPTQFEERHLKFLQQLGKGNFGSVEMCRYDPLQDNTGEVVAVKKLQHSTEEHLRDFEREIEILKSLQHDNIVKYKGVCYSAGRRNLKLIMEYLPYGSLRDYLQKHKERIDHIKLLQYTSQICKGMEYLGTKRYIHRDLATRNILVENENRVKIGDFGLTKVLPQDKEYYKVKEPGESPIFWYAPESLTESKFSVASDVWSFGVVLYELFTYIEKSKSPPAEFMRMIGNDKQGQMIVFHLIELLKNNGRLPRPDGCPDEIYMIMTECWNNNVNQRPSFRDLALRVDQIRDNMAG
T1 sequence (P23458 whole entry, looked up, one chain of several): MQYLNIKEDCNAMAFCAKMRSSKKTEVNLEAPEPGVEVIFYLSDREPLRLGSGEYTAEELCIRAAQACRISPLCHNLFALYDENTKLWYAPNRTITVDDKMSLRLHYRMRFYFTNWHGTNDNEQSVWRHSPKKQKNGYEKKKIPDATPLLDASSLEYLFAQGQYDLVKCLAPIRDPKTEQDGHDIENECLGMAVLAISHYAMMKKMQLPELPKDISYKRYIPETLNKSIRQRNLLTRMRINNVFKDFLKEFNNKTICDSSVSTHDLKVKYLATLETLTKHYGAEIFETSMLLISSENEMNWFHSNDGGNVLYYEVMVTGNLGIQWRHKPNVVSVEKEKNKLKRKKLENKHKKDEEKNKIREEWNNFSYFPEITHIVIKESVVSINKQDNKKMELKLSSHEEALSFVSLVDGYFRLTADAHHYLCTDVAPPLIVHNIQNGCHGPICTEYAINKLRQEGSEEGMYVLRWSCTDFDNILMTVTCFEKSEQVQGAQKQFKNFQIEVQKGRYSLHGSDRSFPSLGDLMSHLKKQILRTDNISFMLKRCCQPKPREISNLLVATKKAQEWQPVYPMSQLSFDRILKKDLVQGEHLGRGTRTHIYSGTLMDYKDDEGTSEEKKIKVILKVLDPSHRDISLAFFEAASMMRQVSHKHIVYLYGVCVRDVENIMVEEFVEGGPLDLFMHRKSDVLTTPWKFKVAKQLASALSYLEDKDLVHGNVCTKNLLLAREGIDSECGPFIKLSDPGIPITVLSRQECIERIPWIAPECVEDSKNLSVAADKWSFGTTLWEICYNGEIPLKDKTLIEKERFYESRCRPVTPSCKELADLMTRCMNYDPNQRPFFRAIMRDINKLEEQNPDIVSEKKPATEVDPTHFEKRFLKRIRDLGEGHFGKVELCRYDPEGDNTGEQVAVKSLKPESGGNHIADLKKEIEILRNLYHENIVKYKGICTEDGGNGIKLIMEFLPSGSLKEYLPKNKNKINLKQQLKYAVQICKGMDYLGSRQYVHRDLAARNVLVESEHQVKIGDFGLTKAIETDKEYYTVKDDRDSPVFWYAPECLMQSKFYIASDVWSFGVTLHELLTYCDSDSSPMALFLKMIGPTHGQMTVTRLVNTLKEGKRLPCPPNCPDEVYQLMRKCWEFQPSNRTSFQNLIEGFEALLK
T1 sequence (P29597 whole entry, looked up, one chain of several): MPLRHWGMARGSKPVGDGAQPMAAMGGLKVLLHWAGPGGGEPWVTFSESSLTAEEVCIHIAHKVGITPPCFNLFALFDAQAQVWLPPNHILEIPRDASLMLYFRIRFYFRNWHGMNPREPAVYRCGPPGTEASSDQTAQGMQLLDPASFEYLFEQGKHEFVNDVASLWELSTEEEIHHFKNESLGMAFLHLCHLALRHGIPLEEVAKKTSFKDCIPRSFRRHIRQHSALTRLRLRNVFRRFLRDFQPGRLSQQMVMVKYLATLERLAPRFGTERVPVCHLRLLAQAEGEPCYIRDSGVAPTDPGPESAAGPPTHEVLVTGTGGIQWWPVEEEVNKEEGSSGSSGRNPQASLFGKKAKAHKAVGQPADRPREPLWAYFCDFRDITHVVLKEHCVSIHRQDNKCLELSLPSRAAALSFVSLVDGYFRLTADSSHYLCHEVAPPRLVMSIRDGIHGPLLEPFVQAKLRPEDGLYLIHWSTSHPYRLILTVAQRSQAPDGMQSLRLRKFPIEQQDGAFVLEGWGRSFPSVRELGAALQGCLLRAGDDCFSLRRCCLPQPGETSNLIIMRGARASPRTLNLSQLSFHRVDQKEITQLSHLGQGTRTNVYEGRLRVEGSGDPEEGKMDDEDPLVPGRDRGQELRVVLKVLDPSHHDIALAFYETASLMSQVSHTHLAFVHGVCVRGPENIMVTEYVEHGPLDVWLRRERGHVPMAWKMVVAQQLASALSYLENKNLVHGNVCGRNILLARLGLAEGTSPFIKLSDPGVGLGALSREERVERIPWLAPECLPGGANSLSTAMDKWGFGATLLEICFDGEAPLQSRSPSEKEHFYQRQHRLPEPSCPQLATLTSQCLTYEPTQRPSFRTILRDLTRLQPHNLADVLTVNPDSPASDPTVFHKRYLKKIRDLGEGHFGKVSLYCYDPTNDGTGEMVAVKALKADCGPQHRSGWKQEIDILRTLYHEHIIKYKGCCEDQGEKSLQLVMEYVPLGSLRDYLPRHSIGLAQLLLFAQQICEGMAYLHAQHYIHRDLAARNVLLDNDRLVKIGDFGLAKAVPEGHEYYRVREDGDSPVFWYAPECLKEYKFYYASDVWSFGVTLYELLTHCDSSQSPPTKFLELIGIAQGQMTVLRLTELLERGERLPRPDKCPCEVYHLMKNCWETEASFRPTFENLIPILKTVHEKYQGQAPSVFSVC
How it was run: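 Primary PBMCs stimulated with IL-2; inhibition of IFNγ release measured. IC50 values are geometric means of at least three determinations.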

[3] = biological target: T2, Tyrosine-protein kinase JAK3 (Homo sapiens, UniProt P52333); test: Inhibition of GST tagged human recombinant JAK3 catalytic domain expressed in baculovirus using peptide substrate preincubated for 60 mins followed by substrate addition and measured after 60 mins by microfluidic assay
T2 sequence (P52333 whole entry): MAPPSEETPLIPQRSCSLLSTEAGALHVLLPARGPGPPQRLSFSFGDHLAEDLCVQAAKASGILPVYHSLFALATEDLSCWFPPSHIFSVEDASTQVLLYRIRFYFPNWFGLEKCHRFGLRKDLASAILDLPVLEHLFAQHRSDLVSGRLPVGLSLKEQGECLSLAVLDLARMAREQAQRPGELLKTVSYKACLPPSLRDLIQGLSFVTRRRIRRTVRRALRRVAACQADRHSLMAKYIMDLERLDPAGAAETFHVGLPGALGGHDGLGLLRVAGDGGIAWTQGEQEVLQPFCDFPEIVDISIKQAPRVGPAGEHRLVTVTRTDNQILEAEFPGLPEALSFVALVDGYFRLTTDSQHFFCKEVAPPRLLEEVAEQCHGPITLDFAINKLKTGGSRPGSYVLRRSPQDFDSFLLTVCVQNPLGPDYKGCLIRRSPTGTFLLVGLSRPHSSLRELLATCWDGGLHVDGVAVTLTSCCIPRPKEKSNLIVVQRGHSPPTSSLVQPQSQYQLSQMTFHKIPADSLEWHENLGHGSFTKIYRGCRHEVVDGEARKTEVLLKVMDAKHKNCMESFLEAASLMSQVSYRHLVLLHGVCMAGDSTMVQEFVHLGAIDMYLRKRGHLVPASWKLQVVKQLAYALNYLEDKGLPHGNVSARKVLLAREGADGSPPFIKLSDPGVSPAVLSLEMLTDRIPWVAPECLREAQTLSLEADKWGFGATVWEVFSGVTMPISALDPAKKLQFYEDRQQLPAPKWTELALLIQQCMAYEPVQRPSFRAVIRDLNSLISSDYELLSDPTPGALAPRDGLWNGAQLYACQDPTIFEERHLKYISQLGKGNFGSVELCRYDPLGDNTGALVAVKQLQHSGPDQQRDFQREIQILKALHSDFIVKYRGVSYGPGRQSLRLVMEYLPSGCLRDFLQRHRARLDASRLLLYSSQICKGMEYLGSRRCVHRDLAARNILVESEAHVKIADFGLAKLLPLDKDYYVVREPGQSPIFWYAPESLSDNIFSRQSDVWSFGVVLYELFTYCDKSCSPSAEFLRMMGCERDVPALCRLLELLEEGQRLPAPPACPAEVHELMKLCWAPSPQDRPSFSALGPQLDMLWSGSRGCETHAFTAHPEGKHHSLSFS
How it was run: (§1)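 Caliper microfluidic assay of peptide-substrate phosphorylation by the relevant JAK enzyme, run at 1 mM ATP; IC50 values are geometric means of at least three determinations.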

[4] = biological target: Tyrosine-protein kinase JAK2 (Homo sapiens, UniProt O60674); test: Inhibition of GST tagged human recombinant JAK2 catalytic domain expressed in baculovirus using peptide substrate preincubated for 60 mins followed by substrate addition and measured after 60 mins by microfluidic assay; how it was run: as §1
Tyrosine-protein kinase JAK2, sequence (O60674 whole entry, the tested form may be a part): as the sequence (O60674 whole entry, looked up, one chain of several) above

[5] = biological target: Tyrosine-protein kinase JAK1 (Homo sapiens, UniProt P23458); test: Inhibition of GST tagged human recombinant JAK1 catalytic domain expressed in baculovirus using peptide substrate preincubated for 60 mins followed by substrate addition and measured after 60 mins by microfluidic assay
Tyrosine-protein kinase JAK1, sequence (P23458 whole entry, the tested form may be a part): as the sequence (P23458 whole entry, looked up, one chain of several) above

[6] = Thermodynamic solubility of the compound in pH 7.4 water buffer using crystalline solid sample; assay type: physicochemical; conditions: read-out: Therm_solubility
How it was run: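 Thermodynamic solubility measured from crystalline solid in water buffered at pH 7.4.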

Liver = test: Metabolic stability in human liver microsomes assessed per mg protein; assay type: ADME, microsome
How it was run: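 Metabolic stability measured as turnover in human liver microsomes.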

[7] = biological target: Non-receptor tyrosine-protein kinase TYK2 (Homo sapiens, UniProt P29597); test: Inhibition of Tyk2 (unknown origin) using peptide substrate preincubated for 60 mins followed by substrate addition and measured after 60 mins by microfluidic assay; how it was run: as §1
Non-receptor tyrosine-protein kinase TYK2, sequence (P29597 whole entry): as the sequence (P29597 whole entry, looked up, one chain of several) above

Janus Kinase (JAK) [8] = biological target: T1, Janus Kinase (JAK)
[9] = biological target: T3, Tyrosine-protein kinase JAK3 (Homo sapiens) (UniProt P52333); test: Inhibition of GST tagged human recombinant JAK3 catalytic domain expressed in baculovirus assessed as offset rate by dilution recovery based microfluidic mobility shift assay
T3 sequence (whole entry): T2 sequence (P52333 whole entry)
How it was run: (§2)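 JAK3 inhibition kinetics measured by continuous dilution-recovery in a microfluidic mobility shift format; offset rate (min−1) converted to a recovery T1/2.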

Janus Kinase (JAK) [10] = biological target: T1, Janus Kinase (JAK); test: Inhibition of JAK in human PBMC assessed as reduction in human recombinant IL-2/ mouse anti-human CD3 stimulated STAT5 phosphorylation at tyrosine residue at 10-fold IC50 preincubated for 1 hr followed by compound washout and subsequent IL2/CD3 stimulation measured after 30 mins by immunofluorescence assay
How it was run: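 PBMC wash-out format: cells exposed to compound for 1 h at 10-fold IC50, washed extensively, then pSTAT5 response to IL-2 stimulation followed over time to give a recovery T1/2.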

[11] = biological target: T3, Tyrosine-protein kinase JAK3 (Homo sapiens); test: Inhibition of GST tagged human recombinant JAK3 catalytic domain expressed in baculovirus assessed as time taken for inhibition to reverse by 50% by dilution recovery based microfluidic mobility shift assay; how it was run: as §2
Janus Kinase (JAK) [12] = biological target: T1, Janus Kinase (JAK); test: Inhibition of JAK in human PBMC assessed as reduction in human recombinant IL-2/ mouse anti-human CD3 stimulated STAT5 phosphorylation at tyrosine residue preincubated for 1 hr followed by IL2/CD3 stimulation after 30 mins by immunofluorescence assay
Homo sapiens [13] = organism: Homo sapiens; test: Selectivity ratio of IC50 for GST tagged human recombinant JAK2 catalytic domain expressed in baculovirus to IC50 for GST tagged human recombinant JAK1 catalytic domain expressed in baculovirus
How it was run: (§3)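 Both IC50s come from the same microfluidic mobility-shift (Caliper) assay with 1 mM ATP. The read-out is inhibition of phosphorylation of a peptide substrate by JAK1, JAK2 or JAK3. Each IC50 is a geometric mean of at least three determinations.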

Homo sapiens [14] = organism: Homo sapiens; test: Selectivity ratio of IC50 for GST tagged human recombinant JAK3 catalytic domain expressed in baculovirus to IC50 for GST tagged human recombinant JAK1 catalytic domain expressed in baculovirus; how it was run: as §3
[15] = Aqueous solubility of the compound; assay type: physicochemical; conditions: buffer
Janus Kinase (JAK) [16] = biological target: T1, Janus Kinase (JAK); remark: listed apart in the source
[17] = biological target: Mitogen-activated protein kinase kinase kinase kinase 4 (Homo sapiens) (UniProt O95819); test: Inhibition of MAP4K4 (unknown origin) at 1 uM relative to control
Mitogen-activated protein kinase kinase kinase kinase 4 (Homo sapiens), sequence (O95819 2-1239 limits assumed): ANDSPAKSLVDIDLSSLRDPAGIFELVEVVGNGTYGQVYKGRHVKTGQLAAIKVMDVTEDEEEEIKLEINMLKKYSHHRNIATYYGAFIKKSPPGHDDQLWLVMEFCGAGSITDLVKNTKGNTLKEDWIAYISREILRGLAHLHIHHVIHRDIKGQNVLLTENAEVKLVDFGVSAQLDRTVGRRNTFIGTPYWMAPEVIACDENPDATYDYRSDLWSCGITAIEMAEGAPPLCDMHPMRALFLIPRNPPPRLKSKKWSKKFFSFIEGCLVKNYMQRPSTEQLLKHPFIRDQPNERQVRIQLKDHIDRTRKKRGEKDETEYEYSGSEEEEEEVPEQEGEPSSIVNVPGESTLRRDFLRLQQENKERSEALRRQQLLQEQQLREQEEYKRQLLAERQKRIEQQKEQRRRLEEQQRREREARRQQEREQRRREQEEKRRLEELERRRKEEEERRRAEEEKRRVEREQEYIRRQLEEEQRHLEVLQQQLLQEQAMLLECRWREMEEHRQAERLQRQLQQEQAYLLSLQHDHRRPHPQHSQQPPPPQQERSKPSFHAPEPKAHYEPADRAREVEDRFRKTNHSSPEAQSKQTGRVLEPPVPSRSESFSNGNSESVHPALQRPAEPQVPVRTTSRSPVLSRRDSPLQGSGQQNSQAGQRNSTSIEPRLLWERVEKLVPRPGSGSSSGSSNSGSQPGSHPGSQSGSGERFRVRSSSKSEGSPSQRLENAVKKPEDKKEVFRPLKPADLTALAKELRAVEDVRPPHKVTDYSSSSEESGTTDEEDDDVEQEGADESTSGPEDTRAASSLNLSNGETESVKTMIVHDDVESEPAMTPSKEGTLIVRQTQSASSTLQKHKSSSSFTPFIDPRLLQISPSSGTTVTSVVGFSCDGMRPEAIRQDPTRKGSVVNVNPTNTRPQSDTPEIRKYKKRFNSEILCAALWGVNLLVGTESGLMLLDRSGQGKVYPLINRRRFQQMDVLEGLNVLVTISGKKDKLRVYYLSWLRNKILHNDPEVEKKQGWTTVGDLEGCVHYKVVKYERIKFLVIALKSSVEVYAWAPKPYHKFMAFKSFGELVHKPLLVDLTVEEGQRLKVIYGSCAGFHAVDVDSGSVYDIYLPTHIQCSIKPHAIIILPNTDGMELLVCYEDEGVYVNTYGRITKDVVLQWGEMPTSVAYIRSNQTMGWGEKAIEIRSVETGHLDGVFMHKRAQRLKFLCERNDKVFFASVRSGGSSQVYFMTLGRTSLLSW

Drug metabolism [1] [µL/min]	IC50 (Janus Kinase (JAK) [2]) [nM]	IC50 [3] [nM]	IC50 [4] [nM]	IC50 [5] [nM]	solubility thermodynamic [6]	Stability (Liver) [µL/min]	IC50 [7] [nM]	T1/2 (Janus Kinase (JAK) [8]) [h]	K [9] [min⁻¹]	inhibition (Janus Kinase (JAK) [10])	T1/2 [11] [h]	IC50 (Janus Kinase (JAK) [12]) [nM]	Ratio IC50 (Homo sapiens [13])	Ratio IC50 (Homo sapiens [14])	solubility [15]	TDI (Janus Kinase (JAK) [16])	inhibition [17] [%]	Structure (SMILES)
46	204.8																	CCc1c(-c2ccc3c(-c4nc5ccccc5[nH]4)n[nH]c3c2)ccc(O)c1F
5.5	4.5	7.1	3.3	0.5	10 to 20 µM	42	22.7											CCc1cc(O)ccc1-c1ccc2c(-c3nc4c([nH]3)CN(C(C)=O)CC4)n[nH]c2c1
> 360	30.4	31	15.9	1.8		75	57.5											CCc1cc(O)c(F)cc1-c1ccc2c(-c3nc4c([nH]3)CN(Cc3ccccc3)CC4)n[nH]c2c1
> 360	47.9	16.7	7.9	0.8			15.3	3.5										CCc1cc(O)c(F)cc1-c1ccc2c(-c3nc4ccccc4[nH]3)n[nH]c2c1
	9.1	125	40.9	7.5	14 µM		796											CCc1cc(O)ccc1-c1ccc2c(C(=O)NC)n[nH]c2c1
	250.3	293	79.6	26.8			392											CC(C)c1cc(O)ccc1-c1ccc2c(-c3nc4ccccc4[nH]3)n[nH]c2c1
17																		CCc1cc(O)ccc1-c1ccc2c(-c3nc4c([nH]3)CCN(C(=O)c3cnc(N5CCCCC5)cn3)C4)n[nH]c2c1
	19.1	4.3	4.2	1.7	15 µM		54.5											CCc1cc(O)ccc1-c1ccc2c(C(N)=O)n[nH]c2c1
	> 10000	> 10000	> 10000	2760			> 10000											CCc1cc(O)ccc1-c1ccc2c(C(=O)N(C)C)n[nH]c2c1
37	35	1.7	0.3	< 0.1		48	0.8											CCc1cc(O)c(F)cc1-c1ccc2c(-c3nc4c([nH]3)CCN(C(=O)c3ccc(F)cc3)C4)n[nH]c2c1
	10.4	0.8	0.8	0.9	4.1 µM		4.6											CCc1cc(O)ccc1-c1ccc2c(-c3ncc[nH]3)n[nH]c2c1
	277.8	418	58.8	60	0.5 µM		816	4.5										CCc1cc(O)ccc1-c1ccc2c(C(=O)Nc3ccc(C)nc3)n[nH]c2c1
	572.7	493	101	68.6			291											Oc1cccc(-c2ccc3c(-c4nc5ccccc5[nH]4)n[nH]c3c2)c1
< 1.9	18.6	2.9	6.4	2.1	10 to 20 µM	56	20.1											CCc1cc(O)ccc1-c1ccc2c(-c3nc4c([nH]3)CN(C)CC4)n[nH]c2c1
> 200		34.1	21.2	2.3	20 µg/mL	131	959		0.024	inactive	0.467	343						C[C@@H]1CCN(C(=O)N2CC[C@@H](S(=O)(=O)c3cccc(O)c3)C2)C[C@@H]1N(C)c1ncnc2[nH]ccc12
													5	3				C[C@@H]1CCN(C(=O)CC#N)C[C@@H]1N(C)c1ncnc2[nH]ccc12
< 3.5		139	124	37.5		82	1630			inactive		27						C[C@@H]1CCN(C(=O)N2CCCC2)C[C@@H]1N(C)c1ncnc2[nH]ccc12
	75.4	166	17.3	9.7			437											CCCc1cc(O)ccc1-c1ccc2c(-c3nc4ccccc4[nH]3)n[nH]c2c1
7.3	39.1	1.3	5.6	1.3		18	25.1											CCc1cc(O)ccc1-c1ccc2c(-c3nc4c([nH]3)CN(S(C)(=O)=O)CC4)n[nH]c2c1
49	10.5	8.3	2.2	0.4		35	9.1	6.5	0.006		1.9				Insoluble	Active	> 85	CCc1cc(O)ccc1-c1ccc2c(-c3nc4ccccc4[nH]3)n[nH]c2c1
